Consider 21 compounds from ChEMBL document CHEMBL1141134, “Scaffold hopping with molecular field points: identification of a cholecystokinin-2 (CCK2) receptor pharmacophore and its use in the design of a prototypical series of pyrrole- and imidazole-based CCK2 antagonists” (J Med Chem, 2005).

A word on the Ki: it is a measure of affinity in units of concentration, obtained from inhibition or displacement. By logD is commonly meant the decadic logarithm of the distribution of all forms, ionised or not, between an organic phase and buffer at a given pH.

A value given as a limit tells only on which side of the number the result lay.

Series [1] deals with T1, Gastrin/cholecystokinin type B receptor (Mus musculus) (UniProt P56481).
T1 sequence (whole entry): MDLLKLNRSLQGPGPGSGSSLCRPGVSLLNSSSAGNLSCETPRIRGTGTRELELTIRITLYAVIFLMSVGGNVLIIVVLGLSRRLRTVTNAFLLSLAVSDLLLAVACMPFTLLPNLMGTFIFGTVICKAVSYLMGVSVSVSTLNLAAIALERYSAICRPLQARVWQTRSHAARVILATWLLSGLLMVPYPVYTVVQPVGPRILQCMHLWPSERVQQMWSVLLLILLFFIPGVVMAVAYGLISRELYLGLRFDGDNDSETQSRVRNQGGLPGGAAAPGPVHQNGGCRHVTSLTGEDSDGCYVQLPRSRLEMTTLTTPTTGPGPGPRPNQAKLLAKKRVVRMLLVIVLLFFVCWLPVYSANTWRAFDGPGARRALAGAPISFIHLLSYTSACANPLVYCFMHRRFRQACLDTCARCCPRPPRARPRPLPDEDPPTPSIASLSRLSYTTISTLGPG
The series can be described thus: Loss of Cholecystokinin 2 receptor activity relative to parent compound. Type of series: functional.

Series [2] addresses T2, Cholecystokinin receptor type A (Cavia porcellus, UniProt Q63931).
T2 sequence (Q63931 whole entry): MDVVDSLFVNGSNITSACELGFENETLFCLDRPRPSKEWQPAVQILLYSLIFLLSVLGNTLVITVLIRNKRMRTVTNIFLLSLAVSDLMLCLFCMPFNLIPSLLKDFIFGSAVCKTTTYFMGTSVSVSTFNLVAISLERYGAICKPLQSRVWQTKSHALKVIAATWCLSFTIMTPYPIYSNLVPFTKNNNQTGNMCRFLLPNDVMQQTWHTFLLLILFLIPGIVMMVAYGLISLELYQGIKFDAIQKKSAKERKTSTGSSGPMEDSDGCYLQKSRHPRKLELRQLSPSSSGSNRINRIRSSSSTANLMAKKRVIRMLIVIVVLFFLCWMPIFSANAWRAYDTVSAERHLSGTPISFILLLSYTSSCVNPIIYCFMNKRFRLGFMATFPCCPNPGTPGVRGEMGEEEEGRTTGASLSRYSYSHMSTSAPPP
As to the kind of experiment: Inhibition of 20 pM [125I]BH-CCK-8S binding to guinea pig pancreas membrane Cholecystokinin 1 receptor. The method in brief: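 Competition binding in guinea pig pancreas cell homogenates against 20 pM [125I]BH-CCK-8S; pKi ± SEM derived from at least three separate experiments.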

Series [3] deals with T3, Gastrin/cholecystokinin type B receptor (Mus musculus, UniProt P56481).
T3 sequence (P56481 whole entry): T1 sequence (whole entry)
The series can be described thus: Inhibition of 20 pM [125I]BH-CCK-8S binding to mouse cortical membrane Cholecystokinin 2 receptor. Summed up:
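Competition binding in mouse cortical membrane homogenates against 20 pM [125I]BH-CCK-8S tracer; pKi ± SEM from at least three separate experiments.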

A short description of series [4]: Percent material excreted unchanged was detected in the bile by i.v. administration (10 uM/Kg) to anesthetized rat. Type of series: ADME. To be noted: iv, read-out: Activity. Summed up:
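Anesthetized rats dosed iv bolus at 10 μmol/kg; bile duct cannulated, bile collected in 15 min intervals over 150 min total; unchanged compound measured by HPLC, reported as percent excreted.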

The nature of series [5]: Log D value was measured in octanol/buffer (pH 7.5). Type of series: physicochemical. The method in brief: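 Partition between octanol and buffer at pH 7.5.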
The nature of series [6]: Percent material excreted unchanged was detected in the bile by i.v. administration (1 or 10 uM/Kg) to anesthetized rat. Type of series: ADME. Particulars: iv, read-out: Activity. The method in brief:
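Anesthetized rats, iv bolus at 1 or 10 μmol/kg; bile duct cannulated, bile collected in 15 min intervals over 150 min total; unchanged compound in bile quantified by HPLC, expressed as percent of dose. Compounds given as bis(N-methyl-D-glucamine) salts.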

For the compound `CN(C(=O)[C@H](Cc1ccccc1)NC(=O)c1cc2[nH]cnc2cc1C(=O)NCC12CC3CC(CC(C3)C1)C2)c1cc(C(=O)O)cc(C(=O)O)c1`, the Activity in series [1] worked out at 2. Also, the Ki in series [2] is 3980 nM.
Take `CNC[C@H](O)[C@@H](O)[C@H](O)[C@H](O)CO.O=C(O)c1cccc(NC(=O)c2cc(-c3ccc4ccccc4c3)[nH]c2CC2CCCCCC2)c1`: the figures for the Ki in series [3] and in series [2] were 1260 nM and 3980 nM, respectively. Besides, in series [4], the dose excreted stood at 6%. This compound returned a logD in series [5] of 2.9.
With `O=C(O)c1cc(NC(=O)[C@H](Cc2ccccc2)NC(=O)c2cc3cc[nH]c3cc2C(=O)NCC23CC4CC(CC(C4)C2)C3)cc(C(=O)O)c1`, the results for the Ki in series [3] and in series [2] were 1 nM and 3980 nM, respectively.
As for `O=C(O)CCNC(=O)c1cc(-c2ccccc2)[nH]c1CC12CC3CC(CC(C3)C1)C2`, the Ki in series [3] was 3160 nM; in series [2], 10000 nM.
For the compound `O=C(O)c1cc(NC(=O)c2[nH]c(-c3ccccc3)nc2CC23CC4CC(CC(C4)C2)C3)cc(C(=O)O)c1`, the Ki is 158 nM in series [3] and 3160 nM in series [2].
`O=C(O)c1cc(NC(=O)[C@H](Cc2ccccc2)NC(=O)c2ccccc2C(=O)NCC23CC4CC(CC(C4)C2)C3)cc(C(=O)O)c1`: in series [3], affinity was put at a Ki of 31.6 nM.
Turning to `CNC[C@H](O)[C@@H](O)[C@H](O)[C@H](O)CO.O=C(O)c1cc(NC(=O)c2cc(-c3ccc4ccccc4c3)[nH]c2CC2CCCCCC2)cc(C(=O)O)c1`, the Ki is 200 nM in series [3] and 2510 nM in series [2]. Moreover, the dose excreted in series [4] was determined as 59%. In addition, the pH-dependent lipophilicity (logD) in series [5] was found to be 1.4.
Take `CNC[C@H](O)[C@@H](O)[C@H](O)[C@H](O)CO.O=C(Nc1cc(CO)cc(CO)c1)c1[nH]c(-c2ccc3ccccc3c2)nc1CC1CCCCCC1`: the results for the Ki in series [3] and in series [2] were 3980 nM and 3160 nM, respectively. Also, the dose excreted in series [4] turned out to be 1%. For the same compound, the pH-dependent lipophilicity (logD) in series [5] is > 4.
For `CNC[C@H](O)[C@@H](O)[C@H](O)[C@H](O)CO.O=C(O)c1cccc(NC(=O)c2[nH]c(-c3ccc4ccccc4c3)nc2CC2CCCCCC2)c1`, the inhibition constant Ki in series [3] is 794 nM. Also, in series [4], the dose excreted was found to be 5%. This compound also registered a logD in series [5] of 2.8.
Take `CNC[C@H](O)[C@@H](O)[C@H](O)[C@H](O)CO.O=C(O)c1cc(NC(=O)[C@H](Cc2ccccc2)NC(=O)c2cc3[nH]cnc3cc2C(=O)NCC23CC4CC(CC(C4)C2)C3)cc(C(=O)O)c1`: the Ki is 5.01 nM in series [3] and 1580 nM in series [2]. The dose excreted in series [6] was determined as 45%. Also, the logD in series [5] is -2.3.
Turning to `CNC[C@H](O)[C@@H](O)[C@H](O)[C@H](O)CO.O=C(NCC12CC3CC(CC(C3)C1)C2)c1cc2nc[nH]c2cc1C(=O)N[C@@H](Cc1ccccc1)C(=O)Nc1cc(CO)cc(CO)c1`, in series [6], the dose excreted turned out to be 22%. Moreover, the Ki in series [2] was 3980 nM. Further, the logD in series [5] amounted to 3.7.
Turning to `O=C(O)c1cc(NC(=O)c2[nH]c(-c3ccccc3)nc2CCC23CC4CC(CC(C4)C2)C3)cc(C(=O)O)c1`, the figures for the inhibition constant (Ki) in series [3] and in series [2] were 631 nM and 6310 nM, respectively.
`O=C(O)c1cc(NC(=O)c2[nH]c(-c3ccccc3)nc2CC2CCCCCC2)cc(C(=O)O)c1` gave a Ki in series [2] of 7940 nM.
For `O=C(O)c1cc(NC(=O)c2cc(-c3ccccc3)[nH]c2CC2CCCCCC2)cc(C(=O)O)c1`, the Ki in series [3] is 251 nM; in series [2], 7940 nM.
Consider `O=C(O)c1cc(NC(=O)c2cc(-c3ccccc3)[nH]c2CCC23CC4CC(CC(C4)C2)C3)cc(C(=O)O)c1`, for which the Ki in series [3] is 200 nM; in series [2] it was 5010 nM.
On to `O=C(O)c1cc(NC(=O)c2cc(-c3ccccc3)[nH]c2CC23CC4CC(CC(C4)C2)C3)cc(C(=O)O)c1`, for which the Ki is 126 nM in series [3] and 7940 nM in series [2].
`CN(C(=O)c1cc2[nH]cnc2cc1C(=O)NCC12CC3CC(CC(C3)C1)C2)[C@@H](Cc1ccccc1)C(=O)Nc1cc(C(=O)O)cc(C(=O)O)c1` gave a Ki in series [3] of 25.1 nM. For the same compound, the Activity in series [1] was determined as 0.7.
`CNC[C@H](O)[C@@H](O)[C@H](O)[C@H](O)CO.O=C(O)c1cccc(NC(=O)[C@H](Cc2ccccc2)NC(=O)c2cc3[nH]cnc3cc2C(=O)NCC23CC4CC(CC(C4)C2)C3)c1`: the Ki is 398 nM in series [3] and 5010 nM in series [2]. Also, the dose excreted in series [6] is 39%. The same compound returned a pH-dependent lipophilicity (logD) in series [5] of 1.1.
As for `CNC[C@H](O)[C@@H](O)[C@H](O)[C@H](O)CO.O=C(O)c1cc(NC(=O)c2[nH]c(-c3ccc4ccccc4c3)nc2CC2CCCCCC2)cc(C(=O)O)c1`, in series [4], the dose excreted is 53%. The compound further showed an inhibitory constant (Ki) in series [2] of 3160 nM. In series [5], this compound showed a logD of 0.7.
In series [2], `O=C(O)c1cc(NC(=O)[C@H](Cc2ccccc2)NC(=O)C2C3c4ccccc4C(c4ccccc43)C2C(=O)NCC23CC4CC(CC(C4)C2)C3)cc(C(=O)O)c1` (some centres not stated) showed an inhibitory constant (Ki) of 2000 nM.
As to `O=C(O)c1cc(NC(=O)c2[nH]c(-c3ccc4[nH]ccc4c3)nc2CC2CCCCCC2)cc(C(=O)O)c1`, the values for the Ki in series [3] and in series [2] were 1000 nM and 5010 nM, respectively.
